# Sampled rows, rich in hits. Any-hit rate of the full collection: about 9.6%.
# BaF3 tox: parental Ba/F3 viability inhibition as JAK2V617F counter-screen. 220,000 tested, 1.1% active. CellTiter-Glo ATP luminescence. AID 1486. inhibition, % at 5.6 µM;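 active = inhibition above a per-campaign cutoff, the mean inhibition of all tested compounds plus 3 SD, cut at about 27% in these data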;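 note: 0% = DMSO wells and 100% = JAK Inhibitor I control wells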
# Ba/F3 V617F tox: loss of viability in JAK2V617F-driven Ba/F3 cells; Ba/F3 EpoR-JAK2V617F viability, ATP luminescence; 220,000 tested, 1.1% active; inhibition, % at 5.6 µM;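 active = inhibition above the campaign mean plus 3 SD over all tested compounds, cut at about 24% in these data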;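 note: cytokine-independent growth of Ba/F3 cells driven by EpoR plus mutant JAK2; 0% = DMSO-treated cells and 100% = JAK inhibitor I control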
# APP 5UTR inh: APP translation inhibition; AID 1285; 190,000 tested, 0.82% active; inhibition, % at 2 µM; SH-SY5Y APP 5'UTR-luciferase reporter, luminescence;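 active = inhibition above a set limit, derived from the sample mean plus 3 SD, cut at about 45% in these data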
# bCat nuc transl: modulators of beta-catenin nuclear translocation. HeLa beta-catenin nuclear translocation, immunofluorescence imaging. nuclear translocation activity, % at 5 µM. 190,000 tested, 0.3% active. AID 1665;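 active = nuclear translocation activity above 50% at 5 µM, with a well cell count of 50 or more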;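 note: per-cell ratio of nuclear to cytoplasmic median beta-catenin stain intensity; plate controls were DMSO negative control for no effect and GSK-3 inhibitor IX positive control for full effect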
#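 Test system: human HeLa cells, native beta-catenin. Compound dosing: 5 µM primary single dose, 0.1% DMSO, 0.02–20 µM confirmation series. Incubation: compound exposure 24 h at 37°C. Detection: beta-catenin immunostaining with DAPI counterstain, 20x imaging, 6 fields/well. Read-out basis: Nuclear/cytoplasmic beta-catenin signal ratio, % activation.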
# L major viab: reduces viability of Leishmania major promastigotes; resazurin fluorescence viability; inhibition, % at 10 µM; 200,000 tested, 9% active; AID 1063; in the data active = inhibition above about 50%;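 note: promastigotes grown with compound for 44 hours at 28 °C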
# MT stabilizer: microtubule stabilizers in HeLa cells. HeLa tubulin immunostaining HCS, 24 h; share of cells brighter than vehicle mean+2SD. AID 2205. % tubulin-high responders, % at 10 µM. 200,000 tested, 0.83% active;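 active = plate Z-score above 3 for both tubulin-high and condensed-nucleus cell shares, with cell loss under 80%, at 10 µM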;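 note: anti alpha tubulin signal scored within the nucleus-defined area of each cell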
# * marks the source's active call; other numbers are inactive results; . = no result given.
SMILES,BaF3 tox,Ba/F3 V617F tox,APP 5UTR inh,bCat nuc transl,L major viab,MT stabilizer
CCn1ccnc1CNCc1ccc(OCC(O)CN(C)Cc2ccccc2)cc1 (centres undefined),7.1,2.1,-14.9,0.1,31.7,5.3
O=C1CC(N2CCN(Cc3ccc4c(c3)OCO4)CC2)C(=O)N1c1cccc2ccccc12 (centres undefined),6.5,-1.1,7.5,0.3,62.4*,2.1
CCCCSc1cc(C)nc(N)n1,2.1,2.9,.,-0.6,.,.
CC(=O)c1ccc(OCCCC(=O)Nc2ccc(C)c(S(=O)(=O)N(C)C)c2)cc1,1.9,-0.7,14.8,3.5,60.7*,1.3
COc1ccc(NC(=O)CSC2CC(=O)N(c3ccc4c(c3)OCCO4)C2=O)cc1 (centres undefined),2.7,-2.3,10.6,1.4,-8.8,1.8
Cc1cc(C)c(S(=O)(=O)NNC(=O)C2CCN(Cc3ccccc3)CC2)c(C)c1,7.7,-2.3,3.4,.,91.1*,2.8
COc1ccccc1/C=N/Nc1cc(C)nc(N2CCOCC2)n1,-2.4,-4.4,.,-0.4,.,.
COc1cccc(CN2CCCC(C(=O)c3ccc4c(c3)OCO4)C2)c1OC (centres undefined),5.3,-4.8,-13.3,2.6,90.4*,1.7
Cc1[nH]n(C)c(=O)c1[N+](=O)[O-],-1.6,1.5,.,0.6,.,.
COc1ccc(-c2[nH]ncc2/C=C(/C#N)C(=O)NC2CCCCC2)cc1,3.4,0.9,8.1,.,65.9*,2.1
O=C(Oc1ccccc1C(=O)N1CCOCC1)c1ccc(F)cc1,-0.7,-2.7,.,-0.4,.,.
CN=CC1=C(O)c2ccccc2C1=O,2.0,1.5,4.6,4.8,-3.5,2.8
CC(C(=O)NC1CCCc2ccccc21)N1CCN(c2ccc(F)cc2)CC1 (centres undefined),4.0,1.1,1.5,45.3,69.8*,6.2
Cc1cc(OCCCn2cnc3ccccc3c2=O)ccc1[N+](=O)[O-],4.5,1.7,-3.5,-0.4,58.8*,1.7
Cc1ccc(C(=O)NCCc2ccc(F)cc2)s1,4.6,-0.1,-161.7,6.3,-4.0,2.0
CCOc1cc(S(=O)(=O)N2CC=C(c3ccc(F)cc3)CC2)c(OCC)cc1-n1cnnn1,3.7,0.6,4.7,0.7,61.7*,45.3*
NS(=O)(=O)c1ccc(CCn2c(=S)[nH]c3ccc(F)cc3c2=O)cc1,3.6,-0.9,10.0,-2.1,75.7*,1.9
Cc1cccnc1Nc1nc(-c2ccccn2)cs1,76.6*,89.5*,92.6*,4.3,100.4*,2.1
CCCC1C2CN(C(C)C)CC=C2C(C#N)=C(N)C1(C#N)C#N (centres undefined),1.8,-2.2,-11.0,-4.4,76.4*,5.2
CCOC(=O)c1c(-c2ccccc2)c(C(C)=O)c(=O)n(C)c1C,.,.,-9.2,.,-7.2,6.0
CCOc1ccc(-c2nnc(-c3ccccc3)o2)cc1,4.0,1.8,-113.7,-1.4,-3.5,3.0
Cc1[nH]c(=O)[nH]c(=O)c1CSCC(=O)OCC(=O)Nc1ccccn1,-3.7,0.4,.,-1.0,.,.
Cc1ncc(CN2CCCC(CCC(=O)NCc3ccccc3F)C2)s1 (centres undefined),0.9,-2.6,4.4,0.2,77.2*,2.7
O=C(Nc1nc2cc3c(cc2s1)OCCO3)c1ccc(N2C(=O)CCC2=O)cc1,-8.7,-1.4,.,-0.2,.,.
Nc1c(C(=O)OCC2CCCO2)c2nc3ccccc3nc2n1C1CCCC1 (centres undefined),2.5,8.1,-13.2,-6.5,50.8*,5.9
SMILES,BaF3 tox,Ba/F3 V617F tox,APP 5UTR inh,bCat nuc transl,L major viab,MT stabilizer
COc1ccc(N(CCN2C(=O)c3ccccc3C2=O)C(=O)c2cccc([N+](=O)[O-])c2)cc1,4.0,-3.0,-24.4,0.1,-1.0,2.6
CC1=C(C(=O)Nc2ccccc2)C(c2ccncc2)C(C#N)=C(SCC(=O)NC(C)C)N1 (centres undefined),7.7,4.3,15.7,0.8,89.0*,4.3
CCC1CCCCN1C(=O)CSc1nc2ccsc2c(=O)n1Cc1ccccc1 (centres undefined),5.7,-3.5,-10.7,.,58.2*,2.2
C=CCN1C(=O)/C(=c2\sc3nc(=O)c(Cc4ccccc4Cl)nn3c2=O)c2ccccc21,-1.6,-1.9,.,-3.8,.,.
O=c1c2c(nc3c(-c4ccc(Cl)cc4)c[nH]n13)CCCC2,14.1,3.9,10.9,-2.7,100.2*,4.1
O=S(=O)(Nc1nc2ccccc2[nH]1)c1ccc(Cl)cc1,6.1,-0.8,-7.8,-5.6,57.2*,5.4

# Bioassay records: PubChem BioAssay, several laboratories
